CRFR2-BP ag: agonists of human CRF-binding protein/CRF-R2 receptor complex. HEK293 CRF-R2/CRF-BP, calcium dye fluorescence (FLIPR); percent of saturating CRF peptide response. activation, % at 13.2 µM. 350,000 tested, 0.46% active. AID 588473;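 active = activation of at least 50%, plus an integration ratio under a set limit after plate pattern correction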;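 also: plate controls were neutral control wells without compound for no effect and CRF at EC100 for full effect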
CRFR2-BP antag: blocks CRF-induced signaling of the CRF-BP/CRF-R2 complex; HEK293 CRF-R2/CRF-BP, CRF-induced calcium fluorescence; inhibition, % at 11.8 µM; 350,000 tested, 0.59% active; AID 588475;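 active = inhibition of the ligand-induced calcium signal above about 50% at the single tested concentration, limit read from the data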
TPT1 inh: inhibitors of Candida albicans tRNA 2'-phosphotransferase TPT1; AID 1962; recombinant caTPT1, FP RNA substrate dephosphorylation; 300,000 tested, 0.81% active; inhibition, % at 5 µM;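 active = inhibition above the mean of all tested compounds plus 3 SD, set per screening campaign, cut at about 24% in these data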;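 also: plate controls were DMSO alone for no effect and ferristatin control at 100 nM for full effect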
Rpn11 inh: inhibitors of human proteasome Rpn11 | calls only at 20 µM | human 26S proteasome, Ub4-pepOG fluorescence polarization; 20S core pre-blocked with epoxomicin | 360,000 tested, 0.59% active | AID 588493 | O00487;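 active = inhibition at 20 µM, scaled to each plate's controls, above about 33%, limit read from the data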
CSN inh: CSN deneddylation inhibition; 360,000 tested, 0.38% active; Q92905; AID 651999; Purified CSN, SCF-Nedd8-OG deneddylation, fluorescence polarization; inhibition, % at 12.5 µM;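 active = pattern-corrected inhibition above about 35%, with an unprinted fluorescence ratio check between 0.5 and 1.5, limit read from the data, passing the limit was not always enough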;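 also: 0% = enzyme with substrate and 100% = substrate without enzyme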
Target sequence (Q92905 whole entry, looked up, one chain of several): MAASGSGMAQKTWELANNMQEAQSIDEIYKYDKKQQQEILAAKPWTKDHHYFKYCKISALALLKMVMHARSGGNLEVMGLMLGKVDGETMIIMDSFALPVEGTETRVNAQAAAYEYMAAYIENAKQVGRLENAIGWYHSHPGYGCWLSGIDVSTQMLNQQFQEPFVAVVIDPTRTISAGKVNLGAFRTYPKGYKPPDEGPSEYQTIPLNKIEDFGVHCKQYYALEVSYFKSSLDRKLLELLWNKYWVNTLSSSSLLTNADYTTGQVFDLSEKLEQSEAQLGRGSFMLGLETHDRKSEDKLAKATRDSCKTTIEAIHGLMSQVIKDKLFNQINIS
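Assay system: HEK293T-derived human Csn5 enzyme; quantity: 0.24 nM enzyme; medium: Tris/NaCl/DTT buffer, pH 7.5; also added: substrate SCFSkp2-Nedd8OG, 10 nM; doses: 12.5 µM compound; schedule: 90 min reaction at room temperature; signal: FP; read-out: % inhibition of substrate cleavage by Csn5; benchmarks: substrate-only high control, full reaction low control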
HNF4A DNA FP: change in binding of human HNF4 alpha to DNA. P41235. HNF4a-FITC DNA binding, fluorescence polarization, 1 h. activity change, % at 10 µM. 360,000 tested, 0.3% active; in the data active = activity change above about 30%, passing the limit was not always enough
Active calls of the source: *. This is a sample that favours compounds with a hit; in the whole collection about 2.3% have one here.

Screening O=C(Nc1ccccc1N1CCCC1)C1CCN(C(=O)c2ccc(Cl)cc2)CC1 returned CRFR2-BP ag -2, CRFR2-BP antag -21, TPT1 inh 0, Rpn11 inh inactive, CSN inh 0 and HNF4A DNA FP 0.
Screening CC(=O)c1ccc(N2CCN(C(=O)c3cccc(Oc4ccccc4)c3)CC2)cc1 returned CRFR2-BP ag -1, CRFR2-BP antag 78*, TPT1 inh -3, Rpn11 inh inactive, CSN inh -1 and HNF4A DNA FP 0.
Cc1ccc(S(=O)(=O)CCC(=O)Nc2cc(Cl)ccc2-n2cncn2)cc1 was read as CRFR2-BP ag 0, CRFR2-BP antag 50*, TPT1 inh 0, Rpn11 inh inactive, CSN inh -5 and HNF4A DNA FP 1.
For O=C(NNc1cc(N2CCCC2)nc(N2CCCC2)n1)c1ccc([N+](=O)[O-])cc1 the results were CRFR2-BP ag -1, CRFR2-BP antag 9, TPT1 inh 5, Rpn11 inh inactive, CSN inh 41* and HNF4A DNA FP 3.
Screening CSCCC(NC(=O)c1ccco1)C(=O)NCCc1ccc(Cl)cc1 (stereo not given) returned CRFR2-BP ag -4, CRFR2-BP antag -14, Rpn11 inh inactive, CSN inh 37* and HNF4A DNA FP 1.
`CCOC(=O)C1CCCN(c2c(NCC3CCCN3CC)c(=O)c2=O)C1` (stereo not given) gave CRFR2-BP ag 0, CRFR2-BP antag 14, TPT1 inh 0, Rpn11 inh inactive, CSN inh -2 and HNF4A DNA FP 5.
For CCC1=NN2C(=N)/C(=C\c3cccn3-c3ccc(C)cc3C)C(=O)N=C2S1 the results were CRFR2-BP ag -2, CRFR2-BP antag 13, TPT1 inh 4, Rpn11 inh inactive, CSN inh -1 and HNF4A DNA FP 2.
`CCc1oc2ccccc2c1C(=O)c1cc(Br)c(O)c(Br)c1` gave CRFR2-BP ag 0, CRFR2-BP antag 55*, TPT1 inh 0, Rpn11 inh inactive, CSN inh 1 and HNF4A DNA FP 7.
Screening Cc1cc(C)c(C(N)=O)c(Nc2ccc(F)cc2)n1 returned CRFR2-BP ag 0, CRFR2-BP antag -2, TPT1 inh -1, Rpn11 inh inactive, CSN inh 1 and HNF4A DNA FP 2.
`Cc1[nH]c(=O)[nH]c(=O)c1CSCC(=O)OCC(=O)Nc1ccccn1` gave CRFR2-BP ag 1, CRFR2-BP antag -8, TPT1 inh -1, Rpn11 inh inactive, CSN inh 94* and HNF4A DNA FP -5.
COCCN1CC(=O)N2C(c3cccc(C)c3)c3[nH]c4ccccc4c3C[C@H]2C1=O (stereo not given in full) was read as CRFR2-BP ag 13, CRFR2-BP antag -24, TPT1 inh -2, Rpn11 inh inactive, CSN inh -1 and HNF4A DNA FP -5.
For O=C1NC(c2ccccc2O)Nc2ccccc21 (stereo not given) the results were CRFR2-BP ag 1, CRFR2-BP antag -15, TPT1 inh 1, Rpn11 inh inactive, CSN inh -3 and HNF4A DNA FP -1.
Screening CCCCN1C(=O)NC(NC(C)=O)(C(F)(F)F)C1=O (stereo not given) returned CRFR2-BP ag 0, CRFR2-BP antag -6, TPT1 inh 1, Rpn11 inh inactive, CSN inh 5 and HNF4A DNA FP -2.
C/C(=N\NC(=O)c1ccc(-c2ccccc2)cc1)C1C(=O)c2ccccc2C1=O was read as CRFR2-BP ag 15, CRFR2-BP antag 41, TPT1 inh 2, Rpn11 inh inactive, CSN inh -4 and HNF4A DNA FP 3.
COc1ccc(C(=O)NNC(=S)NC(=O)C(C)(C)C)cc1 was read as CRFR2-BP ag 127*, CRFR2-BP antag 43, TPT1 inh 0, Rpn11 inh inactive, CSN inh -2 and HNF4A DNA FP 3.
`CC(C)CN1CCN(Cc2cccc3nccnc23)CC1CCO` (stereo not given) gave CRFR2-BP ag 0, CRFR2-BP antag 74*, TPT1 inh -1, Rpn11 inh inactive, CSN inh -4 and HNF4A DNA FP -4.
`CC(OC(=O)c1ccc(S(=O)(=O)NCc2ccco2)cc1)C(=O)Nc1ccc(Cl)cn1` (stereo not given) gave CRFR2-BP ag 99*, CRFR2-BP antag -218, TPT1 inh -3, Rpn11 inh inactive, CSN inh -1 and HNF4A DNA FP -7.
CCc1nnc(NS(=O)(=O)c2ccc(N=Cc3c(C)[nH]n(-c4ccc(Cl)cc4)c3=O)cc2)s1 was read as CRFR2-BP ag 2, CRFR2-BP antag 33, TPT1 inh -3, Rpn11 inh inactive, CSN inh 1 and HNF4A DNA FP 0.
O=C(CCN1C(=O)/C(=C\c2cccs2)SC1=S)Nc1nccs1 was read as CRFR2-BP ag 23, CRFR2-BP antag -3, TPT1 inh -1, CSN inh 8 and HNF4A DNA FP 38*.
Screening CCOC(=O)Nc1cc2c(cc1[N+](=O)[O-])-c1ccccc1C2=O returned CRFR2-BP ag 0, CRFR2-BP antag 5, Rpn11 inh inactive, CSN inh 7 and HNF4A DNA FP 38*.
Cc1ccc(NC(=O)CSc2nnc(CNC(=O)c3ccco3)n2C)cc1C was read as CRFR2-BP ag 0, CRFR2-BP antag 7, TPT1 inh -1, Rpn11 inh inactive, CSN inh 43* and HNF4A DNA FP -2.
For O=C(Nc1ccccc1-c1nc2ccccc2[nH]1)c1ccc(N2C(=O)CCC2=O)cc1 the results were CRFR2-BP ag 5, CRFR2-BP antag 7, TPT1 inh 3, CSN inh 54* and HNF4A DNA FP 85*.
`Cc1ccc(C)c(N2CCN(S(=O)(=O)c3ccc4c(c3)C(C)(C)C(=O)N4C)CC2)c1` gave CRFR2-BP ag -2, CRFR2-BP antag 127*, TPT1 inh 0, Rpn11 inh inactive, CSN inh -3 and HNF4A DNA FP 6.
`CC1(C)Cc2c(C#N)c(NC3CCCCC3)nc(-c3ccco3)c2CO1` gave TPT1 inh 9, Rpn11 inh inactive, CSN inh 5 and HNF4A DNA FP 7.
Screening Cc1ccc(C)c(CSc2nnc(-c3cccs3)n2Cc2ccco2)c1 returned CRFR2-BP ag 0, CRFR2-BP antag 50*, TPT1 inh 3, Rpn11 inh inactive, CSN inh 3 and HNF4A DNA FP 13.
For COCCN1CC(=O)N(c2cccc(C)c2C)C(c2ccc(Cl)cc2)C1=O (stereo not given) the results were CRFR2-BP ag -3, CRFR2-BP antag 56*, TPT1 inh -3, Rpn11 inh inactive, CSN inh -1 and HNF4A DNA FP 1.
Screening COc1ccc(-c2ccc(-c3nnc(Cc4ccc(OC)c(OC)c4)o3)cc2)cc1 returned CRFR2-BP ag 0, CRFR2-BP antag -11, TPT1 inh -2, Rpn11 inh inactive, CSN inh 2 and HNF4A DNA FP -2.
